High-throughput results as filed in PubChem BioAssay.
bIAP inhibitor: blocks bovine intestinal alkaline phosphatase activity; purified bovine IAP, CDP-star luminescence, 30 min; inhibition, % at 20 µM; 190,000 tested, under 10 active; AID 1019;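 active means over 50% inhibition of intestinal alkaline phosphatase at 20 µM in the single-dose screen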
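Assay system – bovine IAP enzyme · Quantity – bovine IAP at 1/65,000,000 final dilution · Detection – CDP-star luminescence signal · Times – 30 min reaction at room temperature · Also added – CDP-star substrate at 30 µM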
bIAP activator: increases bovine intestinal alkaline phosphatase activity. purified bovine IAP, CDP-star luminescence, 30 min; active compounds read high; fold of DMSO-control signal, blank-subtracted. activation factor at 20 µM. actives 0.17% (n = 200,000). AID 1016;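 active means activation factor of 2 or more at 20 µM, a signal rise over negative controls twice the positive control's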
hIAP inh: blocks human intestinal alkaline phosphatase; P09923; purified IAP, CDP-Star luminescence, 30 min; inhibition, % at 10 µM; actives 0.12% (n = 330,000);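 active means inhibition reaching a set limit with compound at 10 µM in the primary screen, cut at about 35% in these data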;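 further: plate controls were DMSO wells with enzyme for no effect and no-enzyme buffer wells for full effect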
Target sequence (P09923 whole entry, looked up): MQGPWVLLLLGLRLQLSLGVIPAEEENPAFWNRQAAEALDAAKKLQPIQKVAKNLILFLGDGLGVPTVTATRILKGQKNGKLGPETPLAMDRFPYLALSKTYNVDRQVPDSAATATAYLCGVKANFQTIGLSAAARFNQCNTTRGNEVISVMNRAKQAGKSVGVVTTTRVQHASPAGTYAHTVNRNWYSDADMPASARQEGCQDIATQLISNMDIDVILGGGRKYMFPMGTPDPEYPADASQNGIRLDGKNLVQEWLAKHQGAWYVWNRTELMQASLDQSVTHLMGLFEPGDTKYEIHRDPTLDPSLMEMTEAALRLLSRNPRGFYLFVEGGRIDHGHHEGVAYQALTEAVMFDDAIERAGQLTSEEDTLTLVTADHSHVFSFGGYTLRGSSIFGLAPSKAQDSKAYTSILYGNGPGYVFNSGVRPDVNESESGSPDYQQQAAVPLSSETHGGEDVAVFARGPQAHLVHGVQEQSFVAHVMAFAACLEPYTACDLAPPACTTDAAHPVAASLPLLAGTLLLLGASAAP
hIAP act: human IAP activation. purified human IAP, CDP-Star luminescence, 30 min; active compounds read high; 1 = vehicle-only enzyme, 0 = enzyme-free background. activation factor at 10 µM. actives 0.16% (n = 330,000);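 active means activation factor of the enzyme at least 2-fold when tested at 20 µM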
mIAP act: increases mouse intestinal alkaline phosphatase activity; actives 0.24% (n = 330,000); AID 2805; muIAP, CDP-Star luminescence, 30 min; active compounds read high; 1 = vehicle-only enzyme signal, 0 = enzyme-free wells; activation factor at 10 µM;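 active means activation factor of at least 2 at 20 µM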
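System: mouse IAP enzyme. Reagent: CDP-Star chemiluminescent phosphatase substrate. Benchmarks: DMSO wells, no-enzyme wells. Times: 30 min enzyme-substrate-compound incubation at room temperature. Detection: luminescence from enzymatic CDP-Star hydrolysis. Doses: test compounds delivered from DMSO solution.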
mIAP block: mouse IAP inhibition | purified mouse IAP, CDP-Star luminescence, 30 min | actives 0.2% (n = 330,000) | inhibition, % at 10 µM;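 active means inhibition of at least 40% at 10 µM in the primary screen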;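 further: plate controls were DMSO with enzyme for no effect and no enzyme wells for full effect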
mIAP inh confirm: mouse IAP inhibition confirmation | shares compounds with mIAP block | actives 4.7% (n = 11,000) | inhibition, % at 10 µM | purified mouse IAP, CDP-Star luminescence, 30 min;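 active means inhibition of at least 40% at 10 µM in either of the two replicates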;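 further: plate controls were DMSO wells with enzyme for no effect and buffer wells lacking enzyme for full effect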
Numbers without * were called inactive; nt = no result given. The list is not random: actives were taken first. Their share in the collection is about 0.77%.

SMILES | bIAP inhibitor | bIAP activator | hIAP inh | hIAP act | mIAP act | mIAP block | mIAP inh confirm
CCn1c(SCC(=O)NC2CC2)nnc1-c1cccc(OC)c1 | nt | nt | -18.5 | 1.19 | 1.02 | -1.9 | nt
CCCCOc1[nH]c2nc(-c3ccco3)n(Cc3ccco3)c(=N)c2c1C#N | -2.5 | 1 | -1.7 | 1.02 | 0.37 | 63.0* | 68.1*
CC(=O)Oc1cc(O)c2c(=O)c(OC(C)=O)c(-c3ccc(OC(C)=O)c(OC(C)=O)c3)oc2c1 | nt | nt | 31.3 | 0.687 | 0.567 | 43.3* | 44.6*
Nc1nc(-c2cccs2)cs1 | 6.0 | 0.9 | -7.6 | 1.08 | 0.54 | 46.0* | 52.3*
COC(=O)Nc1ccc(S(=O)(=O)Nc2ccc(C)cc2)cc1 | 6.3 | 0.9 | nt | nt | nt | nt | nt
Cc1c(Br)c(O)c(Br)c2sc(=O)oc12 | nt | nt | -8.9 | 1.09 | 0.41 | 59.0* | 65.4*
CS(=O)(=O)N1CCc2cc(C(=O)Nc3ccc(Cl)cc3)ccc21 | nt | nt | -10.6 | 1.11 | 1.1 | -10.2 | nt
CC(=O)c1ccc(S(=O)(=O)N2CCNC(=O)C2)cc1 | nt | nt | -15.3 | 1.15 | 0.834 | 16.6 | nt
Nc1c(C(=O)N/N=C/c2cccnc2)oc2nc(-c3ccco3)cc(-c3ccco3)c12 | nt | nt | 11.1 | 0.889 | 0.51 | 49.0* | 41.2*
O=C1/C(=C/C=C/c2ccco2)SC(=S)N1NS(=O)(=O)c1ccccc1 | nt | nt | -21.7 | 1.22 | 0.163 | 83.7* | 91.2*
CCc1nc(SCc2ccc(OCC(C)C)cc2)n[nH]1 | nt | nt | -58.0 | 1.58 | 0.918 | 8.2 | nt
CN(C(=O)COC(=O)Cn1cnc2ccccc21)C1CCCCC1 | nt | nt | 22.1 | 0.779 | 1.06 | -5.7 | nt
CCc1nccn1CCC(=O)NC1CC(C)(C)Cc2c1cnn2-c1cccc(F)c1 (configuration not stated) | nt | nt | -27.9 | 1.28 | 0.954 | 4.6 | nt
CCOc1ccc(/C=C/C(=O)NCc2ccccc2)cc1 | 2.3 | 1 | -3.9 | 1.04 | 0.835 | 16.5 | nt
O=C(Nc1cccc(Cl)c1)Nc1nc(-c2ccc(Cl)cc2)cs1 | 38.1 | 0.6 | 12.1 | 0.879 | 2.88* | -187.6 | -109.8
Cc1cc(-c2n[nH]c(=S)n2/N=C/C=C/c2ccco2)n[nH]1 | nt | nt | -9.4 | 1.09 | 0.507 | 49.3* | 54.3*
COc1ccccc1NC(=S)NCCSc1ccc(C)cc1 | 6.4 | 0.9 | -16.8 | 1.17 | 1.49 | -48.9 | nt
C[C@H](CO)N1C[C@H](C)[C@@H](CN(C)S(=O)(=O)c2cccs2)Oc2ccc(NC(=O)NC3CCCCC3)cc2C1=O | nt | nt | 1.6 | 0.984 | 3.64* | -263.6 | -160.2
Cc1cc(Cn2nc(-c3ccccc3)cc2C(=O)NCc2cccc(Br)c2)on1 | nt | nt | -10.1 | 1.1 | 3.99* | -299.4 | -229.5
Cc1cc(NC(=O)Nc2cccc(Cl)c2)n(-c2ccccc2)n1 | nt | nt | -86.3 | 1.86 | 3.04* | -204.0 | -97.1
Cc1cc(C)cc(NC(=O)c2cc(C)n(Cc3cccs3)c2C)c1 | nt | nt | 8.1 | 0.919 | 0.957 | 4.3 | nt
O=C1/C(=C/c2ccco2)SC(=S)N1CC1CCCO1 (configuration not stated) | nt | nt | 13.7 | 0.863 | 0.52 | 48.0* | 54.3*
COc1ccc(-c2cn(-c3ccc(C)cc3C)c(=O)[nH]2)cc1OC | -3.7 | 1 | 1.9 | 0.981 | 0.847 | 15.3 | nt
CCc1ccc(NC(=O)C(C)Sc2nc(-c3ccco3)c(C#N)c(=O)[nH]2)cc1 (configuration not stated) | nt | nt | -5.5 | 1.05 | 0.937 | 6.3 | nt
C[n+]1ccn(CC(=O)c2ccc(Br)cc2)c1 | -3.7 | 1 | -1.7 | 1.02 | 0.939 | 6.1 | nt
SMILES | bIAP inhibitor | bIAP activator | hIAP inh | hIAP act | mIAP act | mIAP block | mIAP inh confirm
CN(CCCS(=O)(=O)[O-])c1ccc(/C=C/c2ccc3ccccc3[n+]2C)cc1 | nt | nt | 19.1 | 0.809 | 0.976 | 2.4 | nt
CCOc1ccc2cc(/C=C/C(=O)c3ccco3)c(Cl)nc2c1 | 22.0 | 0.8 | -0.4 | 1 | 0.955 | 4.5 | nt
COCCCn1c(SCC(=O)N2CCOCC2)nnc1-c1ccco1 | nt | nt | 9.7 | 0.903 | 0.871 | 12.9 | nt
COCCn1nnnc1C(c1cc2cc(C)ccc2[nH]c1=O)N1CCCCCC1 (configuration not stated) | -12.8 | 1.1 | 8.4 | 0.916 | 0.329 | 67.1* | 70.4*
NS(=O)(=O)c1cc(C(=O)NC2CCSc3ccccc32)ccc1Cl (configuration not stated) | nt | nt | 9.4 | 0.906 | 0.285 | 71.5* | 84.0*
CCN(CC)c1ccc(C(=O)NNC(=O)C2CSC3(C)CCC(=O)N23)cc1 (configuration not stated) | nt | nt | -9.2 | 1.09 | 1.17 | -17.3 | nt
CCc1cc(Cn2nc(-c3ccccc3)cc2C(=O)NCc2ccccc2OC)on1 | nt | nt | 2.5 | 0.975 | 2.59* | -159.2 | -99.1
CCCn1ncc(CN2CCC(C(=O)Nc3cccc(-c4cccc(F)c4)c3)CC2)c1C | nt | nt | -3.7 | 1.04 | 5.26* | -426.1 | -428.4
COc1cc([N+](=O)[O-])ccc1NC(=O)NCC1CCN(Cc2ccc(Cl)cc2)CC1 | nt | nt | 8.3 | 0.917 | 1.02 | -2.0 | nt
COc1ccc(-c2csc(Nc3ccc(S(N)(=O)=O)cc3)n2)cc1 | 21.4 | 0.8 | -13.3 | 1.13 | 1.15 | -14.7 | nt
CC(C(=O)O)N1C(=O)/C(=C/C=C/c2ccco2)SC1=S (configuration not stated) | 41.1 | 0.6 | -0.2 | 1 | 0.464 | 53.6* | 57.9*
NNC(=O)c1cc(O)c(O)c(O)c1 | 24.9 | 0.8 | 3.3 | 0.967 | 0.366 | 63.4* | 71.1*
CC(=O)c1c(C)[nH]c(C(=O)NC(C)c2ccccc2)c1C (configuration not stated) | -2.4 | 1 | 7.9 | 0.921 | 0.978 | 2.2 | nt
O=C1/C(=C\c2ccco2)SC(=S)N1C1CCS(=O)(=O)C1 (configuration not stated) | nt | nt | -0.5 | 1 | 0.364 | 63.6* | 70.9*
O=C(COC(=O)c1cc(=O)[nH]c(=O)[nH]1)Nc1cccc(S(=O)(=O)N2CCCCC2)c1 | -7.3 | 1.1 | -7.0 | 1.07 | 0.985 | 1.5 | nt
C=CCn1c(SCC(=O)c2ccc(O)c(O)c2)nnc1-c1cccnc1 | nt | nt | 13.0 | 0.87 | 0.428 | 57.2* | 62.8*
COc1ccc(CCNC(=O)c2cc(-c3cc(Cl)cc(Cl)c3)oc2C)cc1 | -3.2 | 1 | -0.2 | 1 | 4* | -299.5 | -107.2
O=C(N/N=C/c1ccco1)c1cc(-c2ccc(Br)s2)[nH]n1 | nt | nt | 1.6 | 0.984 | 0.836 | 16.4 | nt
CC(C)Cn1c(-c2ccccc2)nc(=S)c2c1CCCC2 | 26.2 | 0.7 | -4.0 | 1.04 | 0.907 | 9.3 | nt
O=C(N/N=C/c1cn(Cc2cccc(F)c2)c2ccccc12)c1cc(O)cc(O)c1 | nt | nt | -15.9 | 1.16 | 0.324 | 67.6* | 67.3*
COc1ccc(C2CC(c3ccccc3Cl)=NN2c2ccc(S(N)(=O)=O)cc2)cc1 (configuration not stated) | nt | nt | nt | nt | 2.21* | -121.5 | -117.8
